Screening data from PubChem.
Insulin prom act: TRM-6 insulin promoter activation. TRM-6 cells (human fetal islet line), insulin promoter eGFP reporter, imaging; plate-scaled: unstimulated 0, stimulated control 100. activation, % at 2 µM. hit rate 0.81% among 130,000. AID 1296;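 active = activation at 2 µM above a set limit, confirmed on inspection of the cell images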;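 note: share of cells whose green reporter signal exceeds an intensity cutoff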
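test system = TRM-6 insulin promoter–eGFP reporter cells | benchmarks = stimulated versus unstimulated wells as plate controls | read-out basis = percent cells above green-intensity threshold, converted to percent activation versus plate controls | detection = fixed-cell fluorescence microscopy, eGFP plus Hoechst | incubation = tamoxifen pre-incubation 15 h overnight, then compound exposure 48 h at 37 °C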
Starred values were filed as active, the others as inactive. This is one part of a sample in which hits are shown more often than they occur.

SMILES	Insulin prom act
Cc1cccc(NC(=O)c2cn(-c3ccccc3)nc2-c2ccccc2)c1	10
CC(=O)c1cn(CC(=O)Nc2ccc(C)c(C)c2)c2ccccc12	533*
CC1=NN(c2ccccc2)C(=O)/C1=C\N1CC(C)OC(C)C1 (configuration not stated)	-3
CCOC(=O)C1=C(c2ccccc2)OC(N)=C(C#N)C1c1cccnc1 (configuration not stated)	-7
COc1ccc(N(CC(=O)O)S(C)(=O)=O)cc1OC	189
CC(C)(C)NC(=O)/C=C/c1ccc(C(F)(F)F)cc1	322*
Cc1cc(C)cc(-n2nnnc2-c2cn(C)nc2C(F)(F)F)c1	132*
Cc1ccc(Cc2nnc3n(-c4ccccc4)nc(C(=O)c4ccccc4)n3c2=O)cc1	0
CC(C)Cn1c(N)c(C(=O)CSc2ccc3c(c2)OCCO3)c(=O)n(C)c1=O	168*
Cc1ccc(-n2nnnc2-c2ccco2)cc1	0
CCC(=O)Nc1cccc(-n2nnnc2SCC(=O)c2ccc(C)c(C)c2)c1	5
CC(C)(C)NC(=O)c1ccncc1	10
C=CCn1c(SCC(=O)Nc2ccc(C(=O)OC(C)C)cc2)nnc1-c1cccs1	0
CCN(CCCNC(=O)CCCOc1cc(=O)n(C)c2ccccc12)Cc1ccccc1	0
Cc1nc(N(C)Cc2ccccc2)c2nnn(Cc3ccccc3)c2n1	0
CCOC(=O)c1cccc(NC(=O)CSc2nnc(-c3cccnc3)n2CC)c1	81*
O=C(COc1ccccc1)N1CCc2ccccc21	-2
Cc1ccc(C)c(-n2nnnc2SCC(=O)NCCC2=CCCCC2)c1	708*
CC(=O)c1cccc(NC(=O)c2ccc(C)o2)c1	-8
CCCCCC(=O)N1CCCC(c2nc(-c3ccc(OC)cc3)no2)C1 (configuration not stated)	77*
O=c1cc(CS(=O)(=O)c2ccccc2)nc(-c2ccncc2)[nH]1	331*
CCOC(=O)c1sc2nc(-c3cccnc3)ccc2c1N	-71
CCc1ccc2c(CC(=O)Nc3nnc(C4CC4)s3)coc2c1	-3
CC(C)(C)C(=O)COC(=O)C1CC(=O)N(c2ccccc2)C1 (configuration not stated)	4
CCN1C(=O)CC(N2CCN(c3cccc(OC)c3)CC2)C1=O (configuration not stated)	0
SMILES	Insulin prom act
OC1(c2ccc(OC(F)F)cc2)CSC(=Nc2cccnc2)N1Cc1ccco1 (configuration not stated)	9
Cc1ccc2c(c1)C(=O)C(=O)N2CC(=O)Nc1ccc(N2CCOCC2)cc1	0
O=C(COc1ncnc2sccc12)N1CCc2ccccc2C1	-10
CC1CC(OCC(O)CN2CCN(Cc3ccccc3)CC2)CC(C)(C)C1 (configuration not stated)	100
CC1CN(CCOc2ccc([N+](=O)[O-])cc2)CC(C)O1 (configuration not stated)	-5
Cc1cc(NS(=O)(=O)c2ccc(NC(=O)CCCOc3ccc(Cl)cc3)cc2)no1	127*
O=C1C(Cl)=C(NCCc2ccccc2)C(=O)N1CCc1ccccc1	-9
O=C(c1ccc(Cl)cc1)c1c[nH]c(C(=O)NNc2cccc(Cl)n2)c1	431*
COc1cccc(NC(=O)CCc2nc(-c3ccccc3F)no2)c1	0
Clc1ccccc1-c1nnc(-c2cccs2)o1	0
CCCCOC(=O)CNc1n[nH]c(=S)[nH]c1=O	0
CCCCCCc1ccc(OCC(=O)OC)cc1OCC(=O)OC	-3
CCOc1cccc(C(=O)NC2CCCCC2)c1	147
CCOc1ccccc1C(=O)N1c2ccccc2Sc2ccccc21	100*
CSc1ccc(/C=N/NC(=O)CNc2ccc3ccccc3c2)cc1	369*
CCc1nc2ccccc2c2nc3ccccc3n12	-6
Cn1nc(C(=O)NCc2cccs2)c2ccccc2c1=O	76*
CC1(C)Cc2ccccc2/C(=C/C(=O)N2CCCCCC2)N1	557*
c1ccc(-c2ccc(-c3cn4c(n3)CCC4)cc2)cc1	5
CC(C)Oc1ccc(/C(O)=C2/C(=O)C(=O)N(CCN3CCOCC3)C2c2ccccc2)cc1 (configuration not stated)	3
CCCCCCC(=O)N/N=C/Cc1ccccc1	-7
CCOC(=O)Cn1nc(C)c(NC(=O)COc2cccc(Cl)c2)c1C	0
COc1ccc(N(Cc2cc3cc(OC)ccc3[nH]c2=O)C(=O)c2cccnc2)cc1	0
O=C(NCc1ccco1)c1cc([N+](=O)[O-])cc([N+](=O)[O-])c1	-67
Cc1c(OCC(=O)OC(C)C)ccc2c3c(c(=O)oc12)CCC3	7
SMILES	Insulin prom act
Cc1ccc(S(=O)(=O)Nc2ccc(N(C)C)cc2)cc1	0
CCOC(=O)c1c(NC(=O)c2ccc(N3C(=O)C4C5C=CC(C5)C4C3=O)cc2)sc2c1CCCC2 (configuration not stated)	0
COc1ccc(NS(=O)(=O)c2ccc(SC)cc2)cc1	0
CCOc1ccc(N(CC(=O)Nc2ccccc2C(=O)NCc2ccco2)S(C)(=O)=O)cc1	-3
O=C(CCCN1C(=O)c2ccccc2C1=O)OC1CSCC1NC(=O)c1ccccc1 (configuration not stated)	8
O=C(Nc1ccc(Br)c(Cl)c1)C1CC1	-75
C=CCn1c(CCNC(=O)c2cccs2)nnc1SCC(=O)Nc1cccc(C(C)=O)c1	219
CCCOc1ccc2c3c(c(=O)oc2c1OCCC)CCCC3	0
CCOc1ccc(OCCN2C(=O)NC(Cc3c[nH]c4ccccc34)C2=O)cc1 (configuration not stated)	533*
O=C1OCCN1C(=O)[C@H]1[C@H](c2ccc([N+](=O)[O-])cc2)C(c2cccc(Cl)c2)=NN1c1ccccc1	273*
Cc1cc(C)nc(NS(=O)(=O)c2ccc(NC(=O)COc3ccccc3)cc2)n1	-3
CCN(CC)S(=O)(=O)c1ccc(C)c(NC(=O)COC(=O)[C@@H]2CCCN2C(=O)c2cccs2)c1	0
CC1(C)C2CCC1(C)C(NC(=O)/C=C/c1ccccc1)C2 (configuration not stated)	0
O=C1NC(=O)C2(COC(c3ccncc3)OC2)S1 (configuration not stated)	3
CNC(=S)/N=C/NOCc1ccc(Cl)cc1Cl	4
Cc1cccc(N2CCN(C(=O)Cc3ccc(Br)cc3)CC2)c1C	8
C=CCNC(=O)COc1ccc(N(C)S(=O)(=O)c2ccc(NC(C)=O)cc2)cc1	6
COc1cc(NC(=S)NCCN2CCOCC2)cc(OC)c1	-64
CCC(C)n1c(SCC(=O)Nc2cc(C(C)(C)C)nn2-c2ccccc2)nc2ccccc2c1=O (configuration not stated)	0
COCC(=O)Nc1nc(-c2ccc(C)cc2)c(C)s1	314
COc1ccc(NC(=O)/C=C/c2ccccc2)c([N+](=O)[O-])c1	-9
Cc1ccc(CN2CCN(/N=C/c3ccc(C)s3)CC2)c(C)c1	3
O=[N+]([O-])c1ccc(N/N=C2\CC3CC=CC23)cc1 (configuration not stated)	0
N#CCC(=N)N1CCN(c2ccccc2Cl)CC1	177*
CC(C)NC(=O)c1onc(CSc2cccc3ccccc23)c1C(=O)O	0
O=C(O)c1cccc(NC(=O)C2C3C=CC(C3)C2C(=O)O)c1 (configuration not stated)	5
CC1=NN(c2cccc(C(=O)O)c2)C(=O)/C1=C\C=C\c1ccco1	456*
Cc1[nH]c2ccccc2c1C(=O)COC(=O)Cn1c(C(F)(F)F)nc2ccccc21	-7
Fc1ccc(-c2nc3nc4ccccc4nc3n2Cc2ccco2)cc1	-8
